Test results reported in ChEMBL document CHEMBL1131122, “Synthesis and biological activity of certain 4'-thio-D-arabinofuranosylpurine nucleosides” (J Med Chem, 1998).

How the values were obtained:
Format in all cases: functional, cell-based
Conditions in all cases: Homo sapiens
SNB-7 = test: Compound was evaluated for cytotoxicity against SNB-7 (CNS) cell line
CAKI-1 = test: Compound was evaluated for cytotoxicity against CAKI-1(renal) cell line
DLD-1 = test: Compound was evaluated for cytotoxicity against DLD-1(colon) cell line
SK-MEL-28 = test: Compound was evaluated for cytotoxicity against SK-MEL-28 (melanoma) cell line
NCI-H23 = test: Compound was evaluated for cytotoxicity against NCI-H23 (lung) cell line
CCRF-CEM = test: Compound was evaluated for cytotoxicity against CCRF-CEM (leukemia) cell line
How it was run: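 Human leukemia CEM cells grown in culture and exposed to the nucleosides. In one set of runs the adenosine deaminase inhibitor 2′-deoxycoformycin was also present during the incubation.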

| SMILES | IC50 (SNB-7) [nM] | IC50 (CAKI-1) [µM] | IC50 (DLD-1) [µM] | IC50 (SK-MEL-28) [nM] | IC50 (NCI-H23) [µM] | IC50 (CCRF-CEM) [nM] |
| --- | --- | --- | --- | --- | --- | --- |
| Nc1nc(N)c2ncn(C3SC(CO)C(O)C3O)c2n1 (centres undefined) | 1000 | 20 | > 25 | 340 | > 25 | 340 |
| Nc1nc(F)nc2c1ncn2[C@H]1S[C@H](CO)[C@@H](O)[C@@H]1O | > 100000 | 20 | > 100 | > 100000 | > 100 | > 130000 |
| Nc1nc(F)nc2c1ncn2[C@@H]1S[C@H](CO)[C@@H](O)[C@@H]1O | > 90000 | 10 | > 90 | > 90000 | > 90 | 30000 |
| Nc1nc(O)c2ncn(C3SC(CO)C(O)C3O)c2n1 (centres undefined) | 1100 | 14 | > 20 | 1100 | > 20 | 570 |
